# Measurements of several laboratories.
# Each line is one published result; the experiments were not run side by side.
# Cell line: NCI-H522
# Effect on: cell growth or viability
SMILES,assay,setting,endpoint,result
COc1ccc(C(=O)/C=C/c2ccc3ccccc3c2)cc1S(N)(=O)=O,SRB,10 µM,inhibition,163%
COc1ccc(-c2ccc(-c3ccc(C(=N)N)nc3)s2)cc1,SRB,,GI50,1900 nM
O=C1NCCc2[nH]c(-c3ccncc3)cc21,,,IC50,> 10000 nM
CCc1n(Cc2ccc3ccccc3n2)cc[n+]1Cc1ccc2ccccc2n1,SRB,,TGI,1490 nM
COc1ccc(C(=O)/C=C/c2cccc(Br)c2)cc1S(N)(=O)=O,SRB,48 h,GI50,1600 nM
COc1ccc(-c2ccc(-c3ccc(C(=N)N)nc3)s2)cc1Cl,SRB,,GI50,2100 nM
CCCCc1n(Cc2ccc3ccccc3n2)cc[n+]1Cc1ccc2ccccc2n1,SRB,,TGI,4190 nM
COc1ccc(C2=Nn3c(NN=C4C(=O)Nc5ccc(Cl)cc54)nnc3SC2)cc1,SRB,10 µM,inhibition,34%
CCc1n(Cc2ccc3ccccc3n2)cc[n+]1Cc1ccc2ccccc2c1,SRB,,TGI,986 nM
COc1ccc(C(=O)/C=C/c2cccnc2)cc1S(N)(=O)=O,SRB,48 h,GI50,10500 nM
CCCc1n(Cc2ccc3ccccc3n2)cc[n+]1Cc1ccc2ccccc2n1,SRB,,TGI,4300 nM
COc1ccc(C(=O)/C=C/c2ccccc2Br)cc1S(N)(=O)=O,SRB,48 h,GI50,1800 nM
S=C([S][Au-][P+](CCCCCC[P+]([Au-][S]C(=S)n1cccn1)(c1ccccc1)c1ccccc1)(c1ccccc1)c1ccccc1)n1cccn1,SRB,,GI50,1620 nM
